ChEMBL document CHEMBL3813648, “Synthesis and evaluation of antioxidant phenolic diaryl hydrazones as potent antiangiogenic agents in atherosclerosis” (Bioorg Med Chem, 2016)
Active and inactive are the calls of the source. The calls are words filed in the database; no cut-off is given here.

How the values were obtained:
[1] = Cytoprotective activity in HMEC1 assessed as inhibition of oxidized LDL induced toxicity measured as residual viability at 10 uM after 24 hrs by MTT assay (reference value: 20 +/- 5 %); format: functional, Homo sapiens, HMEC-1
[2] = Antioxidant activity in HMEC1 assessed as inhibition of cell induced LDL oxidation by measuring TBARS level at 10 uM relative to control; format: functional, Homo sapiens, HMEC-1; set-up: scale not given: the % may be the effect or the level left
Outline: (§1)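 HMEC-1 (passage 30-36) in serum-free RPMI 1640 with native human LDL (100 µg apoB/mL). Agent added with the LDL in DMSO (0.1% final), 14 h at 37 °C. TBARS measured in the medium and expressed as % of LDL-plus-vehicle control; Trolox reference. Mean ± SEM of 4 experiments.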

[3] = system: HMEC-1; assay: Inhibition of oxidized LDL induced intracellular ROS formation in HMEC1 at 10 uM preincubated for 30 to 40 mins followed by H2DCFDA-AM addition by fluorescence analysis; format: functional, cell-based; conditions: Homo sapiens
Outline: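 HMEC-1 given oxLDL (20 µg/mL) ± agent (10 µM) for 40 min. H2DCFDA-AM (5 µM final) added 30 min before the end, then cells washed three times with PBS. Homogenate fluorescence read at ex 495/em 520 nm as a ratio to unstimulated control. Mean ± SEM, 4 experiments.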

[4] = Cytotoxicity against HMEC1 assessed as cell viability at 10 uM after 24 hrs by MTT assay in absence of oxidized LDL; set-up: species or system HMEC-1; conditions: human, HMEC1 cells; read-out: Activity
[5] = system: HMEC-1; assay: Antiangiogenic activity in HMEC1 assessed as inhibition of oxidized LDL induced tube formation at 10 uM after 18 hrs by calcein staining based fluorescence microscopy; format: functional; conditions: Homo sapiens
Outline: (§2)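 HMEC-1 (passage 30-36, serum-starved 24 h) seeded at 30,000 cells/well on Matrigel. Grown 18 h at 37 °C in MCDB-131 with UV-C mildly oxidized LDL (20 µg/mL) ± agent (10 µM). Controls were 0.1% FBS (negative) and 2.5% FBS (positive). Calcein stain (1 µM, 30 min), then fluorescence microscopy. Linked cells counted as % of total cells; mean ± SEM, 4 experiments.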

[6] = Antioxidant activity assessed as inhibition of DPPH free radical scavenging activity after 60 mins by UV-Visible spectrophotometry; format: physicochemical
Outline: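 Reduction of ethanolic DPPH radical read by absorbance at 517 nm at 0 and after 60 min at room temperature. I% = 100×(A0−A60)/A0. IC50 is the concentration giving 50% radical inhibition. Run in triplicate, mean ± SEM; Trolox reference.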

[7] = Cytotoxicity against HMEC1 assessed as cell viability at 1 uM after 24 hrs by MTT assay in absence of oxidized LDL; set-up: species or system HMEC-1; conditions: human, HMEC1 cells; read-out: Activity
[8] = Cytoprotective activity in HMEC1 assessed as inhibition of oxidized LDL induced toxicity measured as residual viability at 1 uM after 24 hrs by MTT assay (reference value: 20 +/- 5 %); format: functional, Homo sapiens, HMEC-1
[9] = Antioxidant activity in HMEC1 assessed as inhibition of cell induced LDL oxidation by measuring TBARS level at 1 uM relative to control; format: functional, Homo sapiens, HMEC-1; set-up: scale not given: the % may be the effect or the level left; outline: as §1
[10] = Antiangiogenic activity in HMEC1 assessed as inhibition of oxidized LDL induced tube formation measured as residual tube at 10 uM after 18 hrs by calcein staining based fluorescence microscopy; format: functional, Homo sapiens, HMEC-1; outline: as §2
[11] = Antioxidant activity assessed as inhibition of DPPH free radical scavenging activity by EPR spectrophotometry; format: physicochemical
Outline: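 DPPH radical scavenging measured by EPR spectroscopy instead of absorbance at 517 nm, used where staining prevented the absorbance reading; value given as IC50 for 50% DPPH radical inhibition.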

Row | Compound | IC50 [6] | IC50 [11] | Activity [1] | Activity [2] | ROS inhibition (active/not active) [3] | viability at 24 h, 10 µM [4] | antiangiogenic activity (active/not active) [5] | viability at 24 h, 1 µM [7] | Activity [8] | Activity [9] | Activity [10]
1 | COc1cc(/C=N/Nc2nc3ccccc3s2)cc(-c2cc(/C=N/Nc3nc4ccccc4s3)cc(OC)c2O)c1O | 27.7 µM |  | 91% | 7% | Active | 78% | Active | 90% | 58% | 19% | 
2 | COc1cc(/C=N/NC(=O)OCc2ccccc2)cc(-c2cc(/C=N/NC(=O)OCc3ccccc3)cc(OC)c2O)c1O | 59.7 µM |  | 90% | 5% | Active | 85% | Active | 91% | 52% | 18% | 
3 | COc1cc(/C=N/NC(=O)c2cc(C)n[nH]2)cc(-c2cc(/C=N/NC(=O)c3cc(C)n[nH]3)cc(OC)c2O)c1O | 29.1 µM |  | 40% | 71% |  | 105% |  | 107% | 14% | 99% | 
4 | COc1cc(/C=N/N=c2\[nH]ncc3ccccc23)cc(-c2cc(/C=N/N=c3/[nH]ncc4ccccc34)cc(OC)c2O)c1O.Cl.Cl |  |  | 99% | 8% |  |  |  |  | 52% | 56% | 
5 | COc1cc(/C=N/NC(=O)c2ccncc2)cc(Oc2cc(/C=N/NC(=O)c3ccncc3)cc(OC)c2O)c1O | 21.5 µM |  | 66% | 88% |  | 92% |  | 95% | 42% | 100% | 
6 | COc1cc(/C=N/NC(=O)c2ccncc2)cc(-c2cc(/C=N/NC(=O)c3ccncc3)cc(OC)c2O)c1O | 38.8 µM |  | 19% | 92% |  | 88% |  | 100% | 18% | 112% | 
7 | COc1cc(/C=N/NC(=O)c2cc(C)n[nH]2)cc(Oc2cc(/C=N/NC(=O)c3cc(C)n[nH]3)cc(OC)c2O)c1O | 19.8 µM |  | 65% | 91% |  | 100% |  | 95% | 41% | 97% | 
8 | COc1cc(C=O)cc(-c2cc(C=O)cc(OC)c2O)c1O | 382 µM |  | 21% | 88% |  | 99% |  | 100% | 19% | 103% | 
9 | COc1cc(C=O)cc(Oc2cc(C=O)cc(OC)c2O)c1O | 289 µM |  | 35% | 87% |  | 85% |  | 89% | 32% | 95% | 
10 | Cc1c(C)c2c(c(C)c1O)CCC(C)(C(=O)O)O2 (configuration not stated) [TROLOX] | 20.1 µM | 17.7 µM | 68% | 10% | Active | 95% | Active | 98% | 45% | 57% | 20%

Now from value to compound, other results behind:

Row | IC50 [6] | IC50 [11] | Compound | Activity [1] | Activity [2] | ROS inhibition (active/not active) [3] | viability at 24 h, 10 µM [4] | antiangiogenic activity (active/not active) [5] | viability at 24 h, 1 µM [7] | Activity [8] | Activity [9] | Activity [10]
11 | 23.6 µM |  | COc1cc(/C=N/NC(=O)OCc2ccccc2)cc(Oc2cc(/C=N/NC(=O)OCc3ccccc3)cc(OC)c2O)c1O | 69% | 6% | inactive | 94% | inactive | 102% | 51% | 28% | 
12 | 11.5 µM |  | COc1cc(/C=N/N=c2/[nH]ncc3ccccc23)cc(Oc2cc(/C=N/N=c3/[nH]ncc4ccccc34)cc(OC)c2O)c1O.Cl.Cl | 72% | 10% | Active | 90% |  | 95% | 56% | 37% | <5%
13 | 9.7 µM |  | COc1cc(/C=N/Nc2nncc3ccccc23)cc(-c2cc(/C=N/Nc3nncc4ccccc34)cc(OC)c2O)c1O |  |  | Active | 98% | Active | 109% |  |  | 
14 | 8.6 µM |  | COc1cc(/C=N/Nc2nc3ccccc3s2)cc(Oc2cc(/C=N/Nc3nc4ccccc4s3)cc(OC)c2O)c1O | 69% | 12% | Active | 80% | Active | 93% | 51% | 93% | 
